Data from ChEMBL document CHEMBL1154674, “Synthesis and evaluation of three 18F-labeled aminophenylbenzothiazoles as amyloid imaging agents” (J Med Chem, 2009).

Target: Amyloid-beta precursor protein (Homo sapiens, UniProt P05067)
Experiment: Displacement of [125I]IMPY from beta-amyloid plaques in Alzheimer's disease patient brain homogenate
Type: tissue-based
Method in brief: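 Test compound was added at 10^-5–10^-10 M, serially diluted in PBS containing 0.1% BSA. Nonspecific binding was defined with 600 nM unlabeled IMPY. Incubation was 37 °C for 2 h, followed by GF/B vacuum filtration, PBS washes and γ counting. Ki came from nonlinear regression.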

Amyloid-beta precursor protein, sequence (P05067 whole entry): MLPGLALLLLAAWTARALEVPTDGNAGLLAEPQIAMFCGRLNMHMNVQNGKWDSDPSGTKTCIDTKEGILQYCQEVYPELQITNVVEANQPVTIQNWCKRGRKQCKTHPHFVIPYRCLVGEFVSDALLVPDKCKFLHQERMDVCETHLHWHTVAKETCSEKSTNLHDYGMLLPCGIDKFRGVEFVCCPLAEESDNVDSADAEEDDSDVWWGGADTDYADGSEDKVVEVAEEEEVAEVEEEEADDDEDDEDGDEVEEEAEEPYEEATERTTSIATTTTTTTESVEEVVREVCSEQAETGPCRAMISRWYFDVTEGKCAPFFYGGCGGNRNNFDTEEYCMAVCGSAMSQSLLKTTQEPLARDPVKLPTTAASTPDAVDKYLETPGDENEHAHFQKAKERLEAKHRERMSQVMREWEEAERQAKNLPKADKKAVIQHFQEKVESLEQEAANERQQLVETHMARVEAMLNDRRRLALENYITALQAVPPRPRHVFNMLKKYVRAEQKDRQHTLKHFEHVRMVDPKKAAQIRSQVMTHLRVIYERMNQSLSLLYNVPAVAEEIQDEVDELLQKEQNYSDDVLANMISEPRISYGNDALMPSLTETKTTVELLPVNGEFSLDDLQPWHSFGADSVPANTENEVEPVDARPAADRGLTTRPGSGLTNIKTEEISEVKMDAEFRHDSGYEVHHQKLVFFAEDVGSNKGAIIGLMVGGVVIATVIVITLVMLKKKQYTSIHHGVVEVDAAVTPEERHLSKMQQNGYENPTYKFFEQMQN

Compound: CNc1ccc2nc(-c3ccc(F)cc3)sc2c1
- Ki: 4.1 nM
